Source: ChEMBL document CHEMBL3112563, “The benzimidazole based drugs show good activity against T. gondii but poor activity against its proposed enoyl reductase enzyme target” (Bioorg Med Chem Lett, 2014)
pIC50: −log10 of the molar value. Converted amounts (≈) assume the structure as drawn. The source made the active and inactive calls. No cut-off for these calls is given here.

What was measured:
PC-3 = assay: Cytotoxicity against human PC3 cells at 10 uM after 96 hrs by luciferase reporter gene assay; format: cell-based; conditions: pc-3, 96 h
Procedure, shortened: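 Confluent luciferase-expressing PC3-Luc cells in phenol red-free DMEM (10% FCS, 1% L-glutamine, 1% penicillin-streptomycin) given compound at 10 nM–10 µM. D-luciferin potassium salt added at 150 µg/ml at 48 and 96 h, then bioluminescence imaged for 1 min. Cytotoxicity taken as loss of signal. Controls: 1% Triton X (positive) and vehicle.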

Toxoplasma gondii [1] = assay: Antiparasitic activity against tachyzoite stage of Toxoplasma gondii RH infected in HFF assessed as inhibition of parasite growth after 72 hrs by yellow fluorescence reporter gene assay; format: functional
Procedure, shortened: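 HFF infected with 3200 RH-YFP tachyzoites (type 1, stably transfected with yellow fluorescence gene) and treated with compound at the indicated concentrations. Relative YFP fluorescence read after 72 h at excitation/emission 510/540 nm. Controls: pyrimethamine/sulfadiazine (positive), 0.1% DMSO (negative).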

HFF = assay: Cytotoxicity against HFF assessed as cell viability at 10 uM after 72 hrs by WST-1 assay; format: cell-based; conditions: human
Procedure, shortened: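 Host HFF incubated with compound at 10 µM for 72 h. Viability read by WST-1 staining. DMSO at several concentrations in the culture medium gave a standard toxicity curve.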

[2] = target: T1, Enoyl-acyl carrier reductase (Toxoplasma gondii, UniProt Q6UCJ9); assay: Inhibition of Toxoplasma gondii enoyl-ACP reductase-NADH complex
T1 sequence (Q6UCJ9 whole entry): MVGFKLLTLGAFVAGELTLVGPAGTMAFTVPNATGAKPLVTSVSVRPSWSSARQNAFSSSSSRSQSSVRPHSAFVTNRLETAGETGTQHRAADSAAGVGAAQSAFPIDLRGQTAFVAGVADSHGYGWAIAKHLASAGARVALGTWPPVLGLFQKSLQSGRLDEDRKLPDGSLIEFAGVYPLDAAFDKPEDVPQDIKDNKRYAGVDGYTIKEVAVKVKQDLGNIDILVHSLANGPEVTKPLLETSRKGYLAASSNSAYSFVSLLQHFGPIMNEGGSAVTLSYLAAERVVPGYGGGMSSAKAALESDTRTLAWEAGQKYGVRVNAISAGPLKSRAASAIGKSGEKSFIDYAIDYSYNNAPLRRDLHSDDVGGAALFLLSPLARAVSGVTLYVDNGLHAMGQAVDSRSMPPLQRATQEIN

Toxoplasma gondii [3] = assay: Antiparasitic activity against tachyzoite stage of Toxoplasma gondii PRU infected in HFF assessed as inhibition of parasite growth at 10 uM after 72 hrs by yellow fluorescence reporter gene assay; format: functional

For Cc1ccc(Cn2cnc3cc(C)c(C)cc32)cc1, the Activity (PC-3) was “Non-toxic”, the MIC50 (Toxoplasma gondii [1]) was over 10 µM and the Activity (HFF) was “Non-toxic”. For the same molecule, the pIC50 [2] was under 6.00 and the inhibition (Toxoplasma gondii [3]) was “Active”.
With Cc1cc2ncn(Cc3ccc(Cl)c(Cl)c3)c2cc1C the Activity (PC-3) was “Non-toxic”, the MIC50 (Toxoplasma gondii [1]) was 2.5 µM (≈ 0.763 µg/mL) and the Activity (HFF) was “Non-toxic”. For the same molecule, the pIC50 [2] was under 6.00 and the inhibition (Toxoplasma gondii [3]) was “Active”.
In the case of Cc1cc2ncn(Cc3ccc(Cl)cc3)c2cc1C, the Activity (PC-3) was “Non-toxic”, the MIC50 (Toxoplasma gondii [1]) was 4 µM (≈ 1.08 µg/mL) and the Activity (HFF) was “Non-toxic”. The pIC50 [2] was under 6.00.
